Experimental findings from ChEMBL document CHEMBL2401654, “Synthesis, characterization, and biological assessment of the four stereoisomers of the H(3) receptor antagonist 5-fluoro-2-methyl-N-[2-methyl-4-(2-methyl[1,3']bipyrrolidinyl-1'-yl)phenyl]benzamide” (Bioorg Med Chem Lett, 2013) are described below.

In one data set the test system is Salmonella typhimurium. The data set is described as follows: Mutagenic activity in Salmonella typhimurium by Ames test. The data set is classed as toxicity, organism-based. Conditions: salmonella enterica subsp. enterica serovar typhimurium.
A short description of data set [1]: Drug metabolism in mouse liver microsomes at 5 uM after 20 mins. It is filed as ADME, Microsome. Conditions: read-out: Drug metabolism. In short, it runs like this: (§1)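 Substrate at 5 µM incubated at 37 °C for 20 min with in-house liver microsome preparations (human, mouse or rat). Reported as the percentage of parent compound metabolized.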
Data set [2] can be described thus: Ratio of AUC (0 to 24 hrs) in C57BL/6 mouse brain to AUC (0 to 24 hrs) in C57BL/6 mouse plasma at 10 mg/kg, po. The data set is classed as ADME, organism-based. Further details: dose 10 mg/kg, route oral. Conditions: read-out: Ratio AUC. In short, it runs like this:
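Male C57BL/6 mice were given a single oral dose of 10 mg/kg, formulated at 1 mg/mL in 5% DMSO/0.5% MC/0.2% tween 80. Compound levels were measured in plasma and brain over time. The brain-to-plasma ratio was calculated from AUC0-24 values.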

Data set [3] is described as follows: Tmax in C57BL/6 mouse plasma at 10 mg/kg, po. The data set is classed as ADME, organism-based. Further details: dose 10 mg/kg, route oral. In short, it runs like this:
(§2)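 Male C57BL/6 mice were dosed orally at 10 mg/kg, formulated at 1 mg/mL in 5% DMSO/0.5% MC/0.2% tween 80. Plasma and brain were sampled for PK parameters. Brain to plasma ratio was based on AUC0-24.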

The nature of data set [4]: Drug metabolism in human liver microsomes at 5 uM after 20 mins. The data set is classed as ADME, Microsome. Conditions: read-out: Drug metabolism. In short, it runs like this:
as §1

A short description of data set [5]: Cmax in C57BL/6 mouse brain at 10 mg/kg, po. The data set is classed as ADME, organism-based. Further details: dose 10 mg/kg, route oral. A digest of the protocol:
as §2

Another data set concerns the target Histamine receptor H3 (Macaca mulatta, UniProt Q865E1). The data set is described as follows: Displacement of [3H]N-alpha-methylhistamine from recombinant rhesus monkey histamine H3 receptor transfected in CHO cell membranes after 1 hr by scintillation counting analysis. (In general: Displacement assays read how much labelled ligand stays bound in the presence of the test substance.)

The target in the next data set is hERG (KCNH2) (Homo sapiens, UniProt Q12809). The data set is described as follows: Inhibition of human ERG transfected in CHO cells at 10 uM by patch clamp assay relative to control. It is filed as cell-based. As to conditions: CHO cells transfected with human ERG. In short, it runs like this:
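Whole-cell patch clamp on CHO cells stably transfected with the human ERG gene.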
On the technique in general: The patch-clamp technique gives a direct electrical read-out from membranes.

Data set [6] is described as follows: Tmax in C57BL/6 mouse brain at 2 mg/kg, iv. It is filed as ADME, organism-based. Further details: dose 2 mg/kg, route intravenous. A digest of the protocol:
(§3)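 Male C57BL/6 mice received a single intravenous dose of 2 mg/kg, formulated at 1 mg/mL in 50% 1-methyl-2-pyrrolidinone in saline. Plasma and brain concentrations were followed to derive PK parameters. Brain to plasma ratio was calculated from AUC.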

Data set [7] is described as follows: Clearance in C57BL/6 mouse at 2 mg/kg, iv. It is filed as ADME, organism-based. Further details: dose 2 mg/kg, route intravenous. Conditions: in vivo. In short, it runs like this: as §3
The nature of data set [8]: Tmax in C57BL/6 mouse brain at 10 mg/kg, po. Also on record: dose 10 mg/kg, route oral. It is filed as ADME, organism-based. A digest of the protocol:
as §2

Data set [9] in a line: AUC (0 to infinity) in C57BL/6 mouse plasma at 2 mg/kg, iv. Further details: time infinity, dose 2 mg/kg, route intravenous. The data set is classed as ADME, organism-based. In short, it runs like this: as §3
For data set [10], the system named is Mus musculus. The data set is described as follows: Toxicity in mouse assessed as increase in tail pinch at 30 mg/kg, po measured at 6 hrs. It is filed as organism-based. Further details: dose 30 mg/kg, route oral. Conditions: in vivo. A digest of the protocol:
(§4)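 Behavioral safety study in mice given single oral doses of 3, 10 and 30 mg/kg. Tremors, tail pinch response, body temperature, pupil size and body weight were scored at 2 and 6 h post dose. Clinical signs were observed over one week after dosing.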

Data set [11] in a line: Partition coefficient, log P of the compound. The data set is classed as physicochemical. Conditions: octanol/water.
A short description of data set [12]: AUC (0 to infinity) in C57BL/6 mouse brain at 2 mg/kg, iv. The data set is classed as ADME, organism-based. Also on record: time infinity, dose 2 mg/kg, route intravenous. A digest of the protocol:
as §3

Data set [13] in a line: Half life in C57BL/6 mouse brain at 10 mg/kg, po. Also on record: dose 10 mg/kg, route oral. The data set is classed as ADME, organism-based. A digest of the protocol: as §2
Data set [14] is described as follows: Ratio of AUC (0 to 24 hrs) in C57BL/6 mouse brain to AUC (0 to 24 hrs) in C57BL/6 mouse plasma at 2 mg/kg, iv. As to conditions: read-out: Ratio AUC. Further details: dose 2 mg/kg, route intravenous. It is filed as ADME, organism-based. In short, it runs like this: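 Male C57BL/6 mice were given a single intravenous dose of 2 mg/kg, formulated at 1 mg/mL in 50% 1-methyl-2-pyrrolidinone in saline. Plasma and brain exposure profiles were collected, and the brain-to-plasma ratio was derived from the AUC values of the two tissues.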

The target of a further data set is Cytochrome P450 2C19 (Homo sapiens, UniProt P33261). The data set is described as follows: Inhibition of CYP2C19 (unknown origin). The data set is classed as ADME.
Cytochrome P450 2C19, sequence (P33261 whole entry): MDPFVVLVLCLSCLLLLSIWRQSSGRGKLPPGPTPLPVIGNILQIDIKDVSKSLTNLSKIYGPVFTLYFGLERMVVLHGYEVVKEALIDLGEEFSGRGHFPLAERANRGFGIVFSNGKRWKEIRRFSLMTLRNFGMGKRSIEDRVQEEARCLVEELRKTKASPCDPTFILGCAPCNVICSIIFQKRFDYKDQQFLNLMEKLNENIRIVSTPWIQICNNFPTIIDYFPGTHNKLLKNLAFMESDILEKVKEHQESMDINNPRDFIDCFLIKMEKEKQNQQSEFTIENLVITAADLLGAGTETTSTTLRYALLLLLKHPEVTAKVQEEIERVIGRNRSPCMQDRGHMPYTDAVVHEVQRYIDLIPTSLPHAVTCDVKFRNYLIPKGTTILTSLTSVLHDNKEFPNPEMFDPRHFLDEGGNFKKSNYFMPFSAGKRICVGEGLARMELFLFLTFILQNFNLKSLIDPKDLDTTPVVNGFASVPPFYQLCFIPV
Data set [15] is described as follows: Cmax in C57BL/6 mouse plasma at 2 mg/kg, iv. The data set is classed as ADME, organism-based. Further details: dose 2 mg/kg, route intravenous. A digest of the protocol:
as §3

Data set [16] in a line: Half life in C57BL/6 mouse plasma at 2 mg/kg, iv. The data set is classed as ADME, organism-based. Further details: dose 2 mg/kg, route intravenous. A digest of the protocol:
as §3

In data set [17] the test system is Mus musculus. The data set is described as follows: Toxicity in mouse assessed as increase in body temperature at 30 mg/kg, po measured at 6 hrs. Conditions: in vivo. Further details: dose 30 mg/kg, route oral. It is filed as organism-based. In short, it runs like this: as §4
The next data set concerns the target Histamine H3 receptor (Homo sapiens, UniProt Q9Y5N1). The data set is described as follows: Displacement of [3H]N-alpha-methylhistamine from recombinant human histamine H3 receptor transfected in CHO cell membranes after 1 hr by scintillation counting analysis. In short, it runs like this:
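Radioligand displacement of [3H]N-α-methylhistamine using membranes from CHO cells stably transfected with recombinant human or rat H3 receptor. Ki is presented as a range of multiple experiments (n ≥ 3).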

A short description of data set [18]: Half life in C57BL/6 mouse brain at 2 mg/kg, iv. It is filed as ADME, organism-based. Also on record: dose 2 mg/kg, route intravenous. In short, it runs like this: as §3
Data set [19] is described as follows: Half life in C57BL/6 mouse plasma at 10 mg/kg, po. Also on record: dose 10 mg/kg, route oral. It is filed as ADME, organism-based. A digest of the protocol:
as §2

The term Tmax denotes the time at which the peak concentration occurs. As usually defined, the Cmax is the maximum level reached in the sampled fluid or tissue. One may read the Ki as a dissociation constant, usually derived from enzyme kinetics or from competition with a known ligand. Usually inhibition stands for the relative decrease from the control value, in per cent. In general, clearance refers to the rate of elimination divided by the concentration. As usually defined, the AUC(0-inf) is the area under the concentration-time curve extrapolated to infinity. Usually logP stands for a log measure of how a compound divides between an organic and an aqueous phase. Broadly, the half-life is the time needed for the level to fall by half in the phase considered. The IC50 is the concentration needed to halve the response being measured.

A value given as a limit tells only on which side of the number the result lay.

Histamine receptor H3, sequence (Q865E1 whole entry): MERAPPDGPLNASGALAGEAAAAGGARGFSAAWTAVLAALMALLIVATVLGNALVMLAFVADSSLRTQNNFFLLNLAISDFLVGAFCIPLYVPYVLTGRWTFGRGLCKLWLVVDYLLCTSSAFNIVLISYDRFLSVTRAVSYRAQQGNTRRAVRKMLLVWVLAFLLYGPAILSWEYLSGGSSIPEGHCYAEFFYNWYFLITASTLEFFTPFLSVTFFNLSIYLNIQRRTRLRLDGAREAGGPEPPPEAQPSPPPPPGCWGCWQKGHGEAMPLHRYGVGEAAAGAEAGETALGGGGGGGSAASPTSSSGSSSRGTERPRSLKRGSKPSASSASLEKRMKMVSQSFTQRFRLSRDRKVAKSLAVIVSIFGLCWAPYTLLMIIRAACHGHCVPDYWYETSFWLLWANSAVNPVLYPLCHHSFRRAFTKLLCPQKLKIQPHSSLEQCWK
hERG (KCNH2), sequence (Q12809 whole entry): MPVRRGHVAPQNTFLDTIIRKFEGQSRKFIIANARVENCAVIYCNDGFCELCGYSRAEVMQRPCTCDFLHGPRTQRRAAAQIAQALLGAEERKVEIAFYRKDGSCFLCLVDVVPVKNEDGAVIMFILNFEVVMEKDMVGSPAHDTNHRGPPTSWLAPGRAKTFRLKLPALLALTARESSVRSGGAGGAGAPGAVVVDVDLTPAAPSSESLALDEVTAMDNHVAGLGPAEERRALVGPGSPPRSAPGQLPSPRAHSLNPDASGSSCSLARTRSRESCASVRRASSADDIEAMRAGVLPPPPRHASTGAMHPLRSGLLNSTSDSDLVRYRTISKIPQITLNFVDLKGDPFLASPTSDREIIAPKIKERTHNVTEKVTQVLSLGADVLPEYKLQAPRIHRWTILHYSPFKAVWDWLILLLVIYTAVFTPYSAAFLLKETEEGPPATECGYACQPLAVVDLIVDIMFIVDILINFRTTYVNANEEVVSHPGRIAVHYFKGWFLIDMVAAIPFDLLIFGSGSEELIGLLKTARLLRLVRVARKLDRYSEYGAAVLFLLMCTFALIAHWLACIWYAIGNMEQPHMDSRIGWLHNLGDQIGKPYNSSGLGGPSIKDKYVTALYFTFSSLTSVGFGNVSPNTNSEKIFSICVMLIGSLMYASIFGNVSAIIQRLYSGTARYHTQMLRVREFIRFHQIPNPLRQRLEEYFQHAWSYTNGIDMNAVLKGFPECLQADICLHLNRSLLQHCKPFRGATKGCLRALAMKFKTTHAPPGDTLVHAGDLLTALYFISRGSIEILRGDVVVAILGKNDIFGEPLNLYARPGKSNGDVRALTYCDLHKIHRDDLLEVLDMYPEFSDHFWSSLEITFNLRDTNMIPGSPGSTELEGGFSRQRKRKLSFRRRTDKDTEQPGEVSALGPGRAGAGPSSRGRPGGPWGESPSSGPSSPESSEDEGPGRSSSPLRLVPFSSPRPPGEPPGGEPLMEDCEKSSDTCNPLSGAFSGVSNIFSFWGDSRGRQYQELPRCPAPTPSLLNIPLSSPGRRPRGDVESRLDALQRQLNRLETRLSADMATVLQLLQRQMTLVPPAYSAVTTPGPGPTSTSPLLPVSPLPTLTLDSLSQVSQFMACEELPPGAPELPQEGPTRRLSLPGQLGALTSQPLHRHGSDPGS
Histamine H3 receptor, sequence (Q9Y5N1 whole entry): as the sequence (Q865E1 whole entry) above, with N148D, G240A, A282V, T289A, A290T, A300V, Q442H counted along it

Consider `Cc1cc(N2CC[C@H](N3CCC[C@@H]3C)C2)ccc1NC(=O)c1cc(F)ccc1C`, for which the Activity entry in the data set on Salmonella typhimurium is listed as “Non-toxic”; in the data set on Mus musculus [10], “Toxic”; in the data set with Mus musculus [17], “Toxic”. The figures for the metabolised at 20 min, 5 µM in data set [1] and in data set [4] were 19% and 3%, respectively. Also, the Kp turned out to be 4.6 in data set [2] and 4.7 in data set [14]. The time of peak concentration (Tmax) is 0.17 h in data set [3], 4.98 min in data set [6] and 1 h in [8]. Besides, the figures for the peak concentration (Cmax) in data set [5] and in [15] were 4290 ng/mL and 2000 ng/mL, respectively. Also, the Ki on Histamine receptor H3 turned out to be 2.5 nM; on Histamine H3 receptor it was 3.4 nM. On hERG (KCNH2), this molecule displayed an inhibition at 10 µM of 84.3%. This molecule also showed a clearance in data set [7] of 60 mL/min/kg. Also, the AUC(0-inf) stood at 560 ng·h/mL in data set [9] and 2600 ng·h/mL in data set [12]. In [11], this molecule showed a log partition coefficient (logP) of 3.55. Also, the half-life in data set [13] is 3.5 h; in [16] it was 2.6 h; in data set [18] it was 1.6 h; in data set [19], 3.6 h. For the same molecule, the IC50 at Cytochrome P450 2C19 was > 30000 nM.
